Source: article PMC5659729 (Life sciences, 2017)
Entries after “also recorded” stand apart in the source; their conditions may differ. Blank lines part the entries; values can stand above or below the molecule they belong to.

Tests used:
[1] = tested on: Swiss Webster mice; test: Diclofenac-induced gastric ulcers, ulcer index scoring; assay type: in vivo
[2] = tested on: gastric epithelial cells; test: TUNEL assay of gastric cell apoptosis; assay type: in vivo, mice; conditions: for DCF-induced apoptosis of stomach epithelial cells (TUNEL) versus DCF: pre-treatment TPPU 0.1 mg/kg or OME 50 mg/kg before DCF 100 mg/kg
[3] = tested on: TNF-α; test: Inflammatory marker in serum by ELISA; assay type: in vivo, mice; conditions: for Level of TNF-α in serum versus DCF: pre-treatment TPPU 0.1 mg/kg or OME 50 mg/kg before DCF 100 mg/kg
[4] = tested on: gastric mucosa of Swiss Webster mice; test: Histopathological evaluation of stomach sections; assay type: in vivo; conditions: DCF 100 mg/kg alone or after TPPU 0.1 mg/kg or OME 50 mg/kg
[5] = tested on: TxB2/PGE2; test: PGE2 and TxB2 in plasma; assay type: in vivo, mice; conditions: for Level of TxB2/PGE2 in plasma of DCF treated mice: TPPU 0.1 mg/kg or omeprazole 50 mg/kg + DCF 100 mg/kg
[6] = Quantification of drugs in plasma by LC-MS/MS; assay type: in vivo, mice; conditions: for Alterations in blood levels when TPPU and DCF co-administered: TPPU 0.1 mg/kg/day + DCF 100 mg/kg
[7] = Quantification of pH in gastric content; assay type: in vivo, mice; conditions: DCF 100 mg/kg single dose; TPPU 0.1 mg/kg 7 days + DCF; omeprazole 50 mg/kg 5 days + DCF
[8] = tested on: IL-6; test: Inflammatory marker in serum by ELISA; assay type: in vivo, mice; conditions: for Level of IL-6 in serum versus vehicle: DCF 100 mg/kg p.o. single dose; for Level of IL-6 in serum versus DCF: pre-treatment TPPU 0.1 mg/kg or OME 50 mg/kg before DCF 100 mg/kg
Procedure, shortened: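 Blood without anticoagulant was collected at sacrifice 6 h post-dose and spun at 4 °C. Serum IL-6 was measured with a pre-coated mouse ELISA kit, in duplicate, n=3–4 animals, reported as mean ± SD.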

[9] = 16 h after radioactive omeprazole administration; cited from earlier work
[10] = tested on: COX; test: PGE2 in stomach as marker of COX activity; assay type: in vivo, mice; conditions: TPPU 0.1 mg/kg or OME 50 mg/kg + DCF 100 mg/kg
[11] = cited from earlier work
[12] = tested on: CYP3A4; conditions: cited from earlier work
[13] = mice; cited from earlier work
[14] = tested on: DCF-induced intestinal ulcers; conditions: cited from earlier work
[15] = tested on: recombinant mouse sEH; conditions: affinity purified recombinant mouse sEH; cited from earlier work
[16] = tested on: piroxicam-induced inflammatory bowel disease; conditions: cited from earlier work

SMILES: O=C(O)Cc1ccccc1Nc1c(Cl)cccc1Cl [Diclofenac, diclofenac sodium]
- Gastric ulcer score 18 h after dosing ([1]; single DCF dose 100 mg/kg, 18 h): returned to normal levels
- Apoptosis of stomach epithelial cells (TUNEL positive cells) versus vehicle ([2]; DCF 100 mg/kg, listed as DCF): increased apoptosis significantly
- Level of TNF-α in serum versus vehicle ([3]; DCF 100 mg/kg p.o. single dose): significant increase (p < 0.05); also recorded: increased level of TNF-α significantly
- Histopathological observation of gastric mucosa [4]: ulceration was observed
- Levels of TxB2/PGE2 in plasma versus vehicle ([5]; DCF 100 mg/kg): significantly decreased
- Levels of PGE2 in plasma versus vehicle ([5]; data not shown): not statistically (data not shown) different
- Level of TxB2 in plasma ([5]; mice treated with only DCF, level of detection 20 pM): < 20 pM
- concentration at 6 h ([6]; Swiss Webster, mouse, plasma, oral, Mean plasma concentration of DCF, mice that received DCF or DCF + TPPU): 4000 ng/mL
- Alterations in blood levels when TPPU and DCF co-administered [6]: not observed
- Mean plasma concentration of diclofenac, diclofenac only versus DCF + OME ([6]; difference not significant, n=4): approximately 2 times
- Effect on pH of stomach (gastric content) [7]: did not alter the pH of stomachs
- Level of IL-6 in serum versus vehicle [8]: increased levels of IL-6 significantly
- Level of IL-6 in serum versus vehicle ([8]; listed as DCF): significant increase (p < 0.05)

SMILES: COc1ccc2[nH]c([S+]([O-])Cc3ncc(C)c(OC)c3C)nc2c1 (stereo not shown) [Omeprazole]
- Incidence of ulceration relative to TPPU + DCF treated animals ([1]; OME 50 mg/kg + DCF 100 mg/kg versus TPPU 0.1 mg/kg + DCF): higher
- Radioactivity of the stomach relative to blood [9]: 100 times
- Effect on COX activity in stomach (level of PGE2) of DCF treated mice [10]: did not increase the activity of COX
- DCF-induced apoptosis of stomach epithelial cells (TUNEL) versus DCF ([2]; listed as OME): decreased apoptosis significantly
- Level of TNF-α in serum versus DCF ([3]; listed as OME): normalized the level of these cytokines
- Half-life monitored in the blood [11]: 5 to 15 min
- Histopathological observation of gastric mucosa [4]: minimized gastric erosion
- Effect on activity of CYP3A4 [12]: increase activity of CYP3A4
- Level of TxB2/PGE2 in plasma of DCF treated mice [5]: increased the level of TxB2/PGE2
- Level of IL-6 in serum versus DCF ([8]; listed as OME): normalized the level of these cytokines

SMILES: CCC(=O)N1CCC(NC(=O)Nc2ccc(OC(F)(F)F)cc2)CC1 [TPPU, N-[1-(1-oxopropyl)-4-piperidinyl]-N′-[4-(trifluoromethoxy)phenyl)-urea]
- Effect on COX activity in stomach (level of PGE2) of DCF treated mice [10]: did not increase the activity of COX
- DCF-induced apoptosis of stomach epithelial cells (TUNEL) versus DCF [2]: decreased DCF-induced apoptosis of gastric cells; also recorded: decreased apoptosis significantly
- Oral availability [13]: high oral availability
- Level of TNF-α in serum versus DCF [3]: normalized the level of these cytokines; also recorded: decreased level of TNF-α significantly
- Effect on DCF-induced intestinal ulcers [14]: decreased DCF-induced intestinal ulcers
- Histopathological observation of gastric mucosa [4]: Ulceration was minimal
- Level of TxB2/PGE2 in plasma of DCF treated mice [5]: increased the level of TxB2/PGE2
- Level of IL-6 in serum versus DCF [8]: normalized the level of these cytokines; also recorded: decreased level of IL-6 significantly

SMILES: O=C(NC12CC3CC(CC(C3)C1)C2)N[C@H]1CC[C@H](Oc2ccc(C(=O)O)cc2)CC1 [t-AUCB, trans-4-[4-(3-adamantan-1-yl-ureido)-cyclohexyloxy]-benzoic acid]
- Effect on piroxicam-induced inflammatory bowel disease [16]: decrease piroxicam (a COX inhibitor)-induced inflammatory bowel disease
